Reference: ChEMBL document CHEMBL2390862, “Enmein-type diterpenoid analogs from natural kaurene-type oridonin: Synthesis and their antitumor biological evaluation” (Eur J Med Chem, 2013)

Legend:
Format in all cases: functional, cell-based
MGC-803 = assay: Cytotoxicity against human MGC803 cells after 72 hrs by MTT assay; conditions: MGC-803, 72 h
Outline: (§1)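 K562, CaEs-17, Bel-7402 and MGC-803 cells in log phase seeded at 5 × 10⁴ cells/mL, incubated with or without test compounds at 37 °C, 5% CO₂; after 72 h MTT (5 mg/mL stock) added for 4 h, formazan dissolved in DMSO, OD read at 490 nm. Negative reference 0.1% DMSO, Taxol positive control. IC50 as mean ± S.D. of three independent experiments.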

K562 = assay: Cytotoxicity against human K562 cells after 72 hrs by MTT assay; conditions: K562, 72 h; outline: as §1
[1] = Cytotoxicity against human CaEs17 cells after 72 hrs by MTT assay; conditions: CaEs17, 72 h; outline: as §1
Bel-7402 = assay: Cytotoxicity against human Bel7402 cells after 72 hrs by MTT assay; conditions: Bel-7402, 72 h; outline: as §1

SMILES	IC50 (MGC-803) [nM]	IC50 (K562) [nM]	IC50 [1] [nM]	IC50 (Bel-7402) [nM]
C=C1C(=O)[C@@]23C(=O)O[C@H]4CCC(C)(C)[C@H]5[C@H](O)OC[C@@]45[C@@H]2CC[C@@H]1[C@H]3O	14200	–	–	–
C=C1C(=O)[C@@]23C(=O)O[C@H]4CCC(C)(C)[C@H]5[C@H](O)OC[C@@]45[C@@H]2CC[C@@H]1[C@H]3OC(=O)c1cc(F)c(F)c(F)c1F	1240	1040	1890	890
C=C1C(=O)[C@@]23C(=O)O[C@H]4CCC(C)(C)[C@H]5[C@H](O)OC[C@@]45[C@@H]2CC[C@@H]1[C@H]3OC(=O)c1ccc(C(F)(F)F)cc1	960	370	760	1270
CC(=O)O[C@H]1C(=O)[C@@]2(C)[C@H]([C@H](OC(=O)c3ccccc3)[C@]3(O)C[C@H](OC(=O)[C@H](O)[C@@H](NC(=O)c4ccccc4)c4ccccc4)C(C)=C1C3(C)C)[C@]1(OC(C)=O)CO[C@@H]1C[C@@H]2O [PACLITAXEL]	–	–	430	–
C=C1C(=O)[C@@]23C(=O)O[C@H]4CCC(C)(C)[C@H]5[C@H](O)OC[C@@]45[C@@H]2CC[C@@H]1[C@H]3OC(=O)CC	1560	1020	1210	1530
C=C1C(=O)[C@@]23C(=O)O[C@H]4CCC(C)(C)[C@H]5[C@H](O)OC[C@@]45[C@@H]2CC[C@@H]1[C@H]3OC(=O)c1ccccc1Cl	800	220	600	850
